Activity calls are given as the source filed them. The rule behind the calls is not given here.
What was measured:
PC-12 [1] = test: Inhibition of H202-induced apoptosis in rat PC-12 cells assessed as early apoptotic cells at 12.5 uM after 24 hrs by Annexin-V-FITC/PI-staining based flow cytometric analysis (reference value: 15.16%); format: functional; set-up: scale not given: the % may be the effect or the level left
Outline: (§1)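 PC12 cells seeded 2 × 10⁵/well for 24 h, pretreated 24 h with 12.5, 25, 50 or 100 µM compound, then given fresh medium containing 650 µM H2O2. Harvested cells washed in binding buffer, stained 5 min with Annexin V-FITC/PI, analysed by flow cytometry.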

PC-12 [2] = test: Inhibition of H202-induced apoptosis in rat PC-12 cells assessed as viable cells at 100 uM after 24 hrs by Annexin-V-FITC/PI-staining based flow cytometric analysis (reference value: 52.01%); format: functional; conditions: read-out: Activity; outline: as §1
PC-12 [3] = test: Neuroprotective activity against H2O2-induced cytotoxicity in rat PC-12 cells assessed as cell viability at 100 uM pretreated for 24 hrs followed by H2O2 challenge and measured after 24 hrs by MTT assay (reference value: 52.81 +/- 6%); format: functional, cell-based; conditions: time 48.0 hrs
PC-12 [4] = test: Inhibition of H202-induced apoptosis in rat PC-12 cells assessed as necrotic cells at 100 uM after 24 hrs by Annexin-V-FITC/PI-staining based flow cytometric analysis (reference value: 0.33%); format: functional; set-up: scale not given: the % may be the effect or the level left; outline: as §1
Mus musculus = test: Neuroprotective activity in lesioned C57BL/6 mouse model of Parkinson's disease assessed as increase in time spent on rotarod at 100 mg/kg, po administered for 2 week after MPTP stimulation by rotarod test; format: functional; conditions: time 2 weeks
Outline: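 Male 10-week-old C57BL/6 mice (20–23 g), n = 6/group. Prophylactic: oral compound (50 or 100 mg/kg in saline) 2 weeks, then MPTP-HCl 25 mg/kg i.p. in week 3. Therapeutic: MPTP-HCl 25 mg/kg i.p. 1 week, then oral 100 mg/kg 2 weeks. Saline vehicle. Pole/rotarod training last 3 days; TH immunohistochemistry on SNpc and striatum.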

PC-12 [5] = test: Inhibition of H202-induced apoptosis in rat PC-12 cells assessed as late apoptotic cells at 50 uM after 24 hrs by Annexin-V-FITC/PI-staining based flow cytometric analysis (reference value: 32.5%); format: functional; set-up: scale not given: the % may be the effect or the level left; outline: as §1
PC-12 [6] = test: Inhibition of H202-induced apoptosis in rat PC-12 cells assessed as early apoptotic cells at 25 uM after 24 hrs by Annexin-V-FITC/PI-staining based flow cytometric analysis (reference value: 15.16%); format: functional; set-up: scale not given: the % may be the effect or the level left; outline: as §1
PC-12 [7] = test: Inhibition of H202-induced apoptosis in rat PC-12 cells assessed as necrotic cells at 12.5 uM after 24 hrs by Annexin-V-FITC/PI-staining based flow cytometric analysis (reference value: 0.33%); format: functional; set-up: scale not given: the % may be the effect or the level left; outline: as §1

SMILES: COc1ccccc1/C=C/C=C/C(=O)N1CCCCC1
- Activity (PC-12 [1]): 12.26%
- viability at 100 µM (PC-12 [2]): 58%
- Activity (PC-12 [3]): Active
- Activity (PC-12 [4]): 0.57%
- Time (Mus musculus): 189.5 s
- Activity (PC-12 [5]): 12.95%
- Activity (PC-12 [6]): 12.72%
- Activity (PC-12 [7]): 0.3%

— ChEMBL document CHEMBL4765320, “Identification and optimization of piperine analogues as neuroprotective agents for the treatment of Parkinson's disease via the activation of Nrf2/keap1 pathway” (Eur J Med Chem, 2020)
